Source: ChEMBL document CHEMBL1800063, “Isolation and structural elucidation of proline-containing cyclopentapeptides from an endolichenic Xylaria sp” (2011)
Calls of active or inactive are those of the source. No cut-off for these calls is given here.

Assays:
[1] = system: Candida albicans; assay: Antifungal activity against Candida albicans SC5314 at 100 ug/mL after 16 hrs by CLSI M-27A broth microdilution method in presence of 0.004 ug/mL ketoconazole relative to compound alone; type: functional, organism-based
[2] = system: Candida albicans; assay: Antifungal activity against Candida albicans SC5314 at 100 ug/mL after 16 hrs by broth microdilution method; type: functional, organism-based
How it was run: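 Candida albicans SC5314 broth microdilution adapted from CLSI M-27A. Overnight culture suspended in RPMI 1640 at 1 × 10^4 cfu/mL. 2 μL of sample plus 80 μL of suspension per well, incubated at 35 °C for 16 h. Ketoconazole was the positive control. Growth was read as optical density against blank-control wells to give the MIC.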

[3] = system: Candida albicans; assay: Antifungal activity against Candida albicans SC5314 at 1 ug/mL after 16 hrs by broth microdilution method in presence of 0.004 ug/mL ketoconazole relative to compound alone; type: functional
[4] = system: Candida albicans; assay: Antifungal activity against Candida albicans SC5314 at 6.25 ug/mL after 16 hrs by broth microdilution method in presence of 0.004 ug/mL ketoconazole relative to compound alone; type: functional

For CC(C)[C@@H](C)/C=C/[C@@H](C)[C@H]1CC[C@H]2C3=C[C@@H](O)[C@@]4(O)C[C@@H](O)CC[C@]4(C)[C@H]3CC[C@]12C, the Activity [1] was “inactive” and the Activity [2] was “inactive”.
CC(C)[C@@H]1OC(=O)[C@@H](Cc2ccccc2)N(C)C(=O)[C@H](C(C)C)OC(=O)[C@@H](Cc2ccccc2)N(C)C(=O)[C@H](C(C)C)OC(=O)[C@@H](Cc2ccccc2)N(C)C1=O [BEAUVERICIN] was tested, and the “fractional inhibitory concentration index (FICI)” value [3] was less than 0.375.
CC(C)[C@@H](C)/C=C/[C@@H](C)[C@H]1CC[C@H]2C3=CC=C4C[C@@H](O)CC[C@]4(C)[C@H]3CC[C@]12C was tested, and the Activity [1] was “inactive” and the Activity [2] was “inactive”.
With CC(C)C(C)/C=C/[C@@H](C)[C@H]1CCC2=C3C=CC4=CC(=O)CC[C@]4(C)[C@H]3CC[C@@]21C (some centres not stated) the Activity [1] was “inactive” and the Activity [2] was “inactive”.
For CC(C)[C@@H](C)/C=C/[C@@H](C)[C@H]1CC[C@@H]2[C@]1(C)CCC1[C@]23C=CC2(CC(O)CC[C@]12C)OO3 (some centres not stated), the Activity [1] was “inactive” and the Activity [2] was “inactive”.
CC[C@@H](C)[C@H]1NC(=O)[C@H](C(C)C)NC(=O)[C@H](Cc2ccccc2)N(C)C(=O)[C@@H]2CCCN2C(=O)[C@H](CC(C)C)NC1=O was tested, and the “fractional inhibitory concentration index (FICI)” value [4] was less than 0.3125 and the Activity [2] was “inactive”.
In the case of CO[C@@H]1C=C2C3CC[C@H](C(C)/C=C/C(C)C(C)C)[C@@]3(C)CC[C@@H]2[C@@]2(C)CC[C@H](O)C[C@]12O (some centres not stated), the Activity [1] is reported as “inactive” and the Activity [2] is reported as “inactive”.
C[C@]1(CCO)CC[C@H]2C(=CC[C@@H]3[C@]2(C)CCC[C@@]3(C)C(=O)O)C1 was tested, and the Activity [1] was “inactive” and the Activity [2] was “inactive”.
CC(C)[C@@H](C)/C=C/[C@@H](C)[C@H]1CC[C@H]2C3=CC(=O)C4=CC(=O)CC[C@]4(C)[C@H]3CC[C@]12C was tested, and the Activity [1] was “inactive” and the Activity [2] was “inactive”.
